Consider 6 molecules from paper PMC5388221 (Drug Design, Development and Therapy, 2017).

Where two headings read alike, the source gives them in different places. Some results are limits rather than exact numbers.

Series [1] relates to bloodstream trypomastigotes (BTs) of T. cruzi (Y strain). Kind of series: Trypanocidal assay against bloodstream trypomastigotes. In kind it is cell-based, Trypanosoma cruzi. The following applies: for SI (LC50/EC50), BTs: LC50 on cardiac cells at 24 h, BTs 24 h/37°C; for EC50: read-out: EC50 (µM), BTs. An outline of the steps:
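Bloodstream trypomastigotes come from Swiss mice at peak parasitemia. They are incubated at 5×10^6/mL in RPMI 1640 plus 10% fetal bovine serum with serial dilutions of test compound (0.001–10.6 µM) for 24 h at 37°C. Motile live parasites are counted by light microscopy in a Neubauer chamber; EC50 is a 50% drop versus untreated. SI = 24 h MTT LC50 on uninfected mouse cardiac cells/EC50.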

The test system of series [2] is intracellular amastigotes of T. cruzi (Y strain). Briefly: Effect against intracellular parasites in infected cardiac cell cultures. In kind it is cell-based, Trypanosoma cruzi. As to conditions: for SI (LC50/EC50), intracellular amastigotes: LC50 on cardiac cells at 48 h, 48 h/37°C. In a few lines:
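T. cruzi Y strain infects primary embryonic Swiss mouse cardiac cells (parasite:host 10:1, 24 h), which are then washed. Cells are exposed to test compound (0.043–3.5 µM) for 48 h at 37°C in 5% CO2, then Bouin-fixed and Giemsa-stained. Infective index is % infected cells × mean parasites per infected cell; EC50 is 50% index reduction versus untreated. SI = 48 h MTT LC50 (uninfected cells)/EC50.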

Series [3] has the same test system. The following applies: read-out: EC50, infection of T. cruzi-infected CCs; after 48 h of treatment; cited from earlier work.
The conditions of series [4]: fast plasmatic clearance profile; cited from earlier work.

In the case of “2,5-Bis[2-(2,2,2-trifluoroethoxy)-4-(2-pyridylimino)aminophenyl]furan [DB1959]”, the “SI (LC50/EC50), BTs” value in series [1] is recorded as 45. Further, the 50% effective concentration (EC50) in series [1] (24 h/37°C, Y strain) worked out at 0.078 ± 0.01 µM. Also, the “SI (LC50/EC50), intracellular amastigotes” value in series [2] stood at 1.6.
Turning to “2,5-Bis[2-isobutoxy-4-(2-pyridylimino) aminophenyl]furan hydrochloride [DB1890B]”, the concentration for a half-maximal effect (EC50) in series [3] was 900 nM; in series [1] (24 h/37°C, Y strain) it was 0.014 ± 0.007 µM. For the same molecule, the “SI (LC50/EC50), BTs” value in series [1] was determined as 760. The “SI (LC50/EC50), intracellular amastigotes” value in series [2] is recorded as 9.7.
With “2,5-Bis[2-isopropoxy-4-(2-pyridylimino) aminophenyl]thiophene [DB1957]”, the “SI (LC50/EC50), BTs” value in series [1] is reported as 17. In addition, the EC50 in series [1] (24 h/37°C, Y strain) came out at 0.068 ± 0.0014 µM. The “SI (LC50/EC50), intracellular amastigotes” value in series [2] stood at 6.
As for `O=C(Cn1ccnc1[N+](=O)[O-])NCc1ccccc1` [Bz, benznidazole, reference compound], in series [1], the “SI (LC50/EC50), BTs” value is reported as greater than 77. The EC50 in series [1] (Trypanosoma cruzi, 24 h) amounted to 12.9 ± 1.93 µM; in series [2] (Trypanosoma cruzi, 48 h, read-out: EC50 (µM), intracellular amastigotes), 3.7 ± 1.72 µM. In series [2], the “SI (LC50/EC50), intracellular amastigotes” value is greater than 360.
Regarding `CC(C)Oc1cc(NC(=N)c2ccccn2)ccc1-c1ccc(-c2ccc(NC(=N)c3ccccn3)cc2OC(C)C)s1` [DB1867, reference compound], the half-maximal effective concentration (EC50) in series [3] is 58 nM.
With `CC1CS(=O)(=O)CCN1/N=C/c1ccc([N+](=O)[O-])o1` (stereo not shown) [nifurtimox], the Half-life in series [4] is recorded as 3 h.
